Measurements published in ChEMBL document CHEMBL1806430, “Novel aliphatic N-oxide of naphthalimides as fluorescent markers for hypoxic cells in solid tumor” (Eur J Med Chem, 2011).
Blank lines part the entries; values can stand above or below the compound they belong to.

How the values were obtained:
Nucleic Acid = assay: Binding affinity to calf thymus DNA assessed as binding constant; type: nucleic-acid assay; settings: Bos taurus
In short: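 Fluorescence titration: compound at 10 × 10^-6 M in 20 mM Tris–HCl pH 7.5 at room temperature, with calf thymus DNA added in rising amounts (0–400 × 10^-6 M). Excitation 460 nm; emission spectra recorded.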

V79 [1] = assay: Ratio drug uptake in chinese hamster V79 379A cells in hypoxic to oxic condition assessed as accumulation of fluorescent N-Oxide Benzo[k,l]thioxanthene-3,4-naphthalimide metabolites at 10^-4 M after 4.5 hrs by fluorescent microscopic analysis; type: ADME, cell-based, Cricetulus griseus; settings: 100 µM
In short: (§1)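 Hypoxic/oxic fluorescence ratio in V79 379A suspension cultures (MEM, 7.5% FCS). Cells given 10^-4 M compound (DMSO ≤1% final) at 37 °C under N2 + 5% CO2 or air + 5% CO2. Samples taken over a time course, centrifuged, PBS-washed and resuspended. Fluorescence read by microplate reader ("fluorescence scan ascent"); ratio taken at about 4.5 h.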

V79 [2] = assay: Drug uptake in oxic-chinese hamster V79 379A cells assessed as accumulation of fluorescent N-Oxide Benzo[k,l]thioxanthene-3,4-naphthalimide metabolite at 10^-4 M after 4.5 hrs by fluorescent microscopic analysis; type: ADME, cell-based, Cricetulus griseus; settings: 100 µM
In short: (§2)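 V79 379A cells grown as suspension cultures in Eagle's MEM (suspension-modified, Earle's salts) with 7.5% fetal calf serum. Compound added at 10^-4 M, DMSO 1% final or less. Incubated 4.5 h at 37 °C under nitrogen + 5% CO2 (hypoxic) or air + 5% CO2 (oxic). Cells centrifuged, PBS-washed, resuspended in PBS, then imaged by fluorescence microscopy, excitation 410 nm, 1000×.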

V79 [3] = assay: Drug uptake in hypoxic-chinese hamster V79 379A cells assessed as accumulation of fluorescent N-Oxide Benzo[k,l]thioxanthene-3,4-naphthalimide metabolites at 10^-4 M after 4.5 hrs by fluorescent microscopic analysis; type: ADME, cell-based, Cricetulus griseus; settings: 100 µM; in short: as §2
V79 [4] = assay: Drug uptake in oxic-chinese hamster V79 379A cells assessed as accumulation of fluorescent N-Oxide 3-nitro-1,8-naphthalimide metabolite at 10^-4 M after 4.5 hrs by fluorescent microscopic analysis; type: ADME, cell-based, Cricetulus griseus; settings: 100 µM; in short: as §2
V79 [5] = assay: Ratio drug uptake in chinese hamster V79 379A cells in hypoxic to oxic condition assessed as accumulation of fluorescent N-Oxide 3-nitro-1,8-naphthalimide metabolites at 10^-4 M after 4.5 hrs by fluorescent microscopic analysis; type: ADME, cell-based, Cricetulus griseus; settings: 100 µM; in short: as §1
V79 [6] = assay: Drug uptake in hypoxic-chinese hamster V79 379A cells assessed as accumulation of fluorescent N-Oxide 3-nitro-1,8-naphthalimide metabolites at 10^-4 M after 4.5 hrs by fluorescent microscopic analysis; type: ADME, cell-based, Cricetulus griseus; settings: 100 µM; in short: as §2
V79 [7] = assay: Drug uptake in hypoxic-chinese hamster V79 379A cells assessed as accumulation of fluorescent N-Oxide 3-amino-1,8-naphthalimide metabolites at 10^-4 M after 4.5 hrs by fluorescent microscopic analysis; type: ADME, cell-based, Cricetulus griseus; settings: 100 µM; in short: as §2
V79 [8] = assay: Drug uptake in oxic-chinese hamster V79 379A cells assessed as accumulation of fluorescent N-Oxide 3-amino-1,8-naphthalimide metabolite at 10^-4 M after 4.5 hrs by fluorescent microscopic analysis; type: ADME, cell-based, Cricetulus griseus; settings: 100 µM; in short: as §2
V79 [9] = assay: Ratio drug uptake in chinese hamster V79 379A cells in hypoxic to oxic condition assessed as accumulation of fluorescent N-Oxide 3-amino-1,8-naphthalimide metabolites at 10^-4 M after 4.5 hrs by fluorescent microscopic analysis; type: ADME, cell-based, Cricetulus griseus; settings: 100 µM; in short: as §1
V79 [10] = assay: Ratio drug uptake in chinese hamster V79 379A cells in hypoxic to oxic condition assessed as accumulation of fluorescent N-Oxide Benzo[k,l]xanthene-3,4-naphthalimide metabolites at 10^-4 M after 4.5 hrs by fluorescent microscopic analysis; type: ADME, cell-based, Cricetulus griseus; settings: 100 µM; in short: as §1
V79 [11] = assay: Ratio drug uptake in chinese hamster V79 379A cells in hypoxic to oxic condition assessed as accumulation of fluorescent N-Oxide Benzo[b]xanthene [2,1-c]naphthalimide metabolites at 10^-4 M after 4.5 hrs by fluorescent microscopic analysis; type: ADME, cell-based, Cricetulus griseus; settings: 100 µM; in short: as §1

K (Nucleic Acid): 6.62 ×10³ /M | Ratio (V79 [1]): 1.75 | Drug uptake (V79 [2]): Not Active | Drug uptake (V79 [3]): Active
SMILES: C[N+](C)([O-])CCn1c(=O)c2ccc3sc4ccccc4c4ccc(c1=O)c2c34

Drug uptake (V79 [4]): Not Active | Ratio (V79 [5]): 17 | Drug uptake (V79 [6]): Active
SMILES: C[N+](C)([O-])CCN1C(=O)c2cccc3cc([N+](=O)[O-])cc(c23)C1=O

K (Nucleic Acid): 2.9 ×10⁵ /M
SMILES: CN(C)CCn1c(=O)c2ccc3sc4ccccc4c4ccc(c1=O)c2c34

Drug uptake (V79 [7]): Active | Drug uptake (V79 [8]): Not Active | Ratio (V79 [9]): 8.4
SMILES: C[N+](C)([O-])CCN1C(=O)c2cccc3cc(N)cc(c23)C1=O

Ratio (V79 [10]): 1.5
SMILES: C[N+](C)([O-])CCn1c(=O)c2ccc3oc4ccccc4c4ccc(c1=O)c2c34

Ratio (V79 [11]): 5.2
SMILES: C[N+](C)([O-])CCN1C(=O)c2cccc3c2c(cc2c4ccccc4sc32)C1=O
